DAT uptake mod – changed hDAT dopamine uptake under cocaine IC80, either direction, primary screen, cocaine antagonist project, cell-based, LLC-PK1 hDAT, [14C]-dopamine uptake, MLSMR. Sodium-dependent dopamine transporter (Homo sapiens), Q01959. LLC-PK1 hDAT cells, [14C]-dopamine uptake with cocaine IC80; actives deviate in either direction. B-score at 10 µM. actives 1.3% (n = 110,000);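 active means Z score or B-score, a plate-position-corrected score, falls beyond the plate's 99.7% confidence bounds, in either direction; inactive means both scores lie inside the 99.7% bounds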;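 further: scored against the spread of the other compound wells on the same plate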
Target sequence (Q01959 whole entry, looked up): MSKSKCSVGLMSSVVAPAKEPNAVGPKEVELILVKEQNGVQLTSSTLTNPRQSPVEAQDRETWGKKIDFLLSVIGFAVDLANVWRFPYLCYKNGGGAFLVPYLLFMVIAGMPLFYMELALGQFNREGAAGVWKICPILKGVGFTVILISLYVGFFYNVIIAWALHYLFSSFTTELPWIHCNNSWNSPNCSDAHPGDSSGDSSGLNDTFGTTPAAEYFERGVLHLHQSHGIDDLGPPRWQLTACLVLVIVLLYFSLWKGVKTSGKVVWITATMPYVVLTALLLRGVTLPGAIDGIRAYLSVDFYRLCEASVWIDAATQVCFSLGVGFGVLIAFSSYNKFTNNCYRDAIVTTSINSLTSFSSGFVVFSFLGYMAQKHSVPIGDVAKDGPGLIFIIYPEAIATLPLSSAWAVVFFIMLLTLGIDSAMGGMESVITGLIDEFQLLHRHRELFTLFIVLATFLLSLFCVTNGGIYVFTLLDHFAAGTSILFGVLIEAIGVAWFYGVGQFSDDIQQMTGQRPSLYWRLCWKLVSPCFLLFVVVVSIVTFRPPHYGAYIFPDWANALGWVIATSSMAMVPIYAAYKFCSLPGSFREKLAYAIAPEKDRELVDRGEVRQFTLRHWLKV
MMP13 inh – human MMP13 inhibitors, primary screen, biochemical, FRET peptide cleavage; AID 570, 2006; inhibition, % at 4 µM; MMP-13 fTHP FRET cleavage, Mca fluorescence; actives 0.07% (n = 65,000); Collagenase 3 (Homo sapiens), P45452;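 active means inhibition above the mean of compound-free control plate wells plus 3 SD, cut at about 14% in these data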;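 further: 0% = DMSO wells and 100% = wells with reference MMP-13 inhibitor after basal subtraction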
AP ELISA ortho – alternative complement pathway inhibitors, primary screen, biochemical, ELISA, human serum, orthogonally pooled compounds | LPS-coated ELISA, C3 deposition; tested in compound mixtures | inhibition, % at 5 µM | actives 0.08% (n = 62,000) | AID 1235, 2008;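 active means inhibition above 30% in each of the two pooled mixtures holding the compound, so the lower value exceeds 30%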;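 further: 0% = serum in Mg-EGTA without compound and 100% = EDTA serum blank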
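Test system – human serum alternative complement pathway, C3 deposition on LPS-coated wells · Buffer or medium – diluted human serum in Mg2+-EGTA GVB++ · Compound dosing – 5 µM each compound, pools of ten, 50 µM per pool · Schedule – 1 h serum-compound exposure at 37 °C · Measured by – Anti-C3 ELISA, OD 450 nm · Read-out basis – percent inhibition of C3 deposition onto LPS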
D1 mod – D1 CRE-luciferase signal change, two-sided – cell-based, HEK293 D1, dopamine EC30, D1 allosteric modulator project, primary screen. D(1A) dopamine receptor (Homo sapiens), P21728. dopamine EC30 potentiation; actives deviate in either direction. B-score at 10 µM. actives 5.9% (n = 58,000);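 active means luminescence count or its row- and column-corrected plate score outside the 99.7% band of the plate's sample wells, on either side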
Candida biofilm – clotrimazole potentiators killing Candida biofilms, primary screen, with clotrimazole, Alamar Blue; actives 0.14% (n = 85,000); C. albicans biofilm + clotrimazole; inhibition, % at 6 µM; AID 834, 2007;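 active means inhibition above 20%; inactive means inhibition below 20%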;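 further: preformed 24 hr biofilms exposed to compound for 48 hr; 0% = biofilm without compound and 100% = blank killed by clotrimazole plus chlorhexidine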
D1 PAM confirm – D1 receptor positive allosteric modulators, retest, confirmation, cell-based, HEK293 D1, CRE-luciferase, duplicate; dopamine EC30 potentiation; hits give high values; AID 642, 2007; actives 88% (n = 2,200); shares compounds with D1 mod; luminescence at 10 µM;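 active means luminescence in either of two replicates above the same-plate mean plus 3 SD of the low-dose dopamine control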
D1 no dopamine – D1 receptor agonism without dopamine, confirmation, mechanism study for D1 allosteric modulator project, cell-based, HEK293 D1, CRE-luciferase, secondary assay 1 | actives 0.8% (n = 1,900) | shares compounds with D1 mod | luminescence at 10 µM | luminescence, no dopamine; hits give high values | AID 646, 2007; in the data active means luminescence above about 3900
Isoprot counter – isoproterenol response counter-screen activity for D1 modulators; shares compounds with D1 mod; HEK293 D1 CRE-luciferase, isoproterenol EC30 counter-screen; hits give high values; luminescence at 10 µM; actives 63% (n = 2,200);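 active means luminescence in either replicate above plate mean of wells with a partly effective reference agonist dose plus 3 SD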;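 further: isoproterenol raises cAMP through native beta-adrenoceptor Gs so signal bypasses D1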
Numbers without * were called inactive. Shown is part of a subset that was picked to be rich in hits.

O=C(NCc1ccco1)c1cccc2c1C(=O)N(C1CCCCC1)C2 was read as DAT uptake mod -0.11, MMP13 inh -2, AP ELISA ortho 16, D1 mod 17*, Candida biofilm 2, D1 PAM confirm 21064*, D1 no dopamine 1788 and Isoprot counter 4164*.
`Cc1ccc(SC/C(O)=C(\C#N)c2nc3ccccc3n2C)cc1` gave DAT uptake mod 0.1, MMP13 inh 2, AP ELISA ortho 24, D1 mod 0.75 and Candida biofilm 1.
COc1cc2c(cc1OC)C(=O)CC(C)S2 (stereo unspecified) was read as DAT uptake mod -1.9.
`CCOCC(=O)Nc1c(C(=O)OCC)oc2ccccc12` gave DAT uptake mod 0.55, MMP13 inh -6, AP ELISA ortho 0, D1 mod 8.8*, Candida biofilm 1, D1 PAM confirm 17016*, D1 no dopamine 1824 and Isoprot counter 4516*.
Screening CCCCn1c(=O)[nH]c(=O)c2c1nc(COC(=O)c1c(C)noc1C)n2CCC returned DAT uptake mod 1.4, MMP13 inh 1, AP ELISA ortho 8, D1 mod 6.2*, Candida biofilm 5, D1 PAM confirm 14616*, D1 no dopamine 1628 and Isoprot counter 3932*.
COc1ccc(CCNc2nnc(Sc3nnnn3-c3ccccc3)s2)cc1OC was read as DAT uptake mod 1.8, MMP13 inh -6, AP ELISA ortho -2, D1 mod 5.3*, Candida biofilm 1, D1 PAM confirm 10264*, D1 no dopamine 1392 and Isoprot counter 3060.
`CCCOc1ccc(-c2nc(OCC)c3ccccc3n2)cc1` gave DAT uptake mod 0.56 and Candida biofilm 1.
[O-][N+]1=c2ccc(Nc3ccccc3)cc2=NC12CCCCC2 was read as DAT uptake mod -0.43, MMP13 inh 3, AP ELISA ortho 21, D1 mod -0.44 and Candida biofilm 7.
CC(Oc1c(Cl)cccc1Cl)C1=NCCN1 (stereo unspecified) was read as DAT uptake mod 0.55.
For COc1ccc(S(=O)(=O)N2CCc3ccccc3C2)cc1OC the results were DAT uptake mod -0.51 and Candida biofilm 6.
Cn1nc(-c2ccccc2F)c2cc(C(=O)Nc3ccc4c(c3)OCCO4)sc21 was read as DAT uptake mod -3.7 and Candida biofilm 1.
`CCCn1c(N2CCN(CC(=O)c3c(C)n(C)c4ccccc34)CC2)nc2c1c(=O)[nH]c(=O)n2C` gave DAT uptake mod 2.8*, MMP13 inh 2, AP ELISA ortho 10, D1 mod 4.4*, Candida biofilm 0, D1 PAM confirm 12284*, D1 no dopamine 1832 and Isoprot counter 5848*.
For CCn1c2ccccc2c2cc(Nc3cc(C)nc4ncnn34)ccc21 the results were DAT uptake mod 0.52, MMP13 inh -1, AP ELISA ortho 6, D1 mod 7.5*, Candida biofilm 4, D1 PAM confirm 11088*, D1 no dopamine 1852 and Isoprot counter 3620*.
For C=CCc1cccc2cc(C(=O)OCC(=O)c3ccccc3)c(=O)oc12 the results were DAT uptake mod 0.47 and Candida biofilm -1.
COC(=O)c1nc2n(n1)C(c1ccc(OC)c(OC)c1)C(C(=O)OC1CCCCC1)=C(C)N2 (stereo unspecified) was read as DAT uptake mod 1.6, MMP13 inh -2, AP ELISA ortho 0, D1 mod 3.3*, Candida biofilm 7, D1 PAM confirm 7744* and Isoprot counter 2408.
Screening C=CCc1c(C)nc(SC)nc1Nc1ccc(C(C)=O)cc1 returned DAT uptake mod 1.3, MMP13 inh -6, AP ELISA ortho 19, D1 mod 4.1*, Candida biofilm 9, D1 PAM confirm 10112*, D1 no dopamine 1672 and Isoprot counter 6408*.
For CCCCNC(=O)Nc1ccc(Br)cn1 the results were DAT uptake mod 0.26, MMP13 inh -2, AP ELISA ortho 3, D1 mod 7.2*, Candida biofilm 1, D1 PAM confirm 12048*, D1 no dopamine 1684 and Isoprot counter 2980.
Screening Nc1nonc1-n1nncc1-c1ccccc1 returned DAT uptake mod 0.25, MMP13 inh 4, AP ELISA ortho 4, D1 mod 5.9*, Candida biofilm 7, D1 PAM confirm 10724*, D1 no dopamine 1496 and Isoprot counter 3176*.
CCOc1ccc(Nc2oc(-c3ccco3)nc2C#N)cc1 was read as DAT uptake mod 0.029, MMP13 inh 1, AP ELISA ortho 16, D1 mod 4*, Candida biofilm 2, D1 PAM confirm 19668*, D1 no dopamine 1436 and Isoprot counter 3456*.
Cc1ccc(CN(CC(=O)N/N=C/c2ccco2)S(=O)(=O)c2ccc(C)cc2)cc1 was read as DAT uptake mod 0.41.
Screening Cc1ccc(C(=O)NNC(=O)CSc2nnc3c(n2)[nH]c2ccc(F)cc23)cc1 returned DAT uptake mod -0.028.
`CC(=O)C(C)Oc1ccc2c3c(c(=O)oc2c1)CCCC3` (stereo unspecified) gave DAT uptake mod 0.83, MMP13 inh -84, AP ELISA ortho 9, D1 mod 7.8*, Candida biofilm 3, D1 PAM confirm 8432* and Isoprot counter 3280*.
CC(=O)OC1CC(C)N(C(=O)c2ccccc2)c2ccc(C)cc21 (stereo unspecified) was read as DAT uptake mod 0.12, MMP13 inh 5, AP ELISA ortho -10, D1 mod 11*, Candida biofilm 4, D1 PAM confirm 11832*, D1 no dopamine 1612 and Isoprot counter 3960*.
O=C(OCCN1C(=O)c2ccccc2C1=O)c1cc(S(=O)(=O)N2CCOCC2)ccc1F was read as DAT uptake mod -0.6, MMP13 inh -1, AP ELISA ortho 23, D1 mod 12*, Candida biofilm 7, D1 PAM confirm 9428*, D1 no dopamine 1532 and Isoprot counter 5568*.

Screening data (PubChem BioAssay)
